Shown are actives, neighbours in structure and some others; about 3.5% of the full set was active somewhere.
STAT3 activator: STAT3 signaling activation. U3A cells, IL-6 STAT3-luciferase reporter, luminescence; 100% = signal with IL-6 EC80 alone. activation (% of control), % at 5.6 µM. 0.91% of 190,000 active. AID 871;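 active means activation above the screen-wide mean of compound activation plus 3 SD, cut at about 130% in these data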
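Material: STAT1-lacking human U3A cells, STAT3 luciferase reporter | Benchmarks: IL-6-only wells as 100% reference | Probe or stimulus: IL-6 (33 ng/mL) | Timing: Compound 1 h, then IL-6 6 h at 37 °C | Detection: Luminescence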
FXIIa inh 1536: blocks human coagulation factor XIIa protease activity; P00748; 0.3% of 220,000 active; inhibition, % at 5 µM; AID 800; purified FXIIa, Boc-QGR-AMC fluorogenic substrate, 2 h; in the data active means inhibition above about 40%
AHR activator: activators of human aryl hydrocarbon receptor; P35869; AHR-responsive luciferase reporter cells, luminescence; activation, % at 5 µM; 2.5% of 320,000 active; in the data active means activation above about 47%
Target sequence (P35869 whole entry, looked up): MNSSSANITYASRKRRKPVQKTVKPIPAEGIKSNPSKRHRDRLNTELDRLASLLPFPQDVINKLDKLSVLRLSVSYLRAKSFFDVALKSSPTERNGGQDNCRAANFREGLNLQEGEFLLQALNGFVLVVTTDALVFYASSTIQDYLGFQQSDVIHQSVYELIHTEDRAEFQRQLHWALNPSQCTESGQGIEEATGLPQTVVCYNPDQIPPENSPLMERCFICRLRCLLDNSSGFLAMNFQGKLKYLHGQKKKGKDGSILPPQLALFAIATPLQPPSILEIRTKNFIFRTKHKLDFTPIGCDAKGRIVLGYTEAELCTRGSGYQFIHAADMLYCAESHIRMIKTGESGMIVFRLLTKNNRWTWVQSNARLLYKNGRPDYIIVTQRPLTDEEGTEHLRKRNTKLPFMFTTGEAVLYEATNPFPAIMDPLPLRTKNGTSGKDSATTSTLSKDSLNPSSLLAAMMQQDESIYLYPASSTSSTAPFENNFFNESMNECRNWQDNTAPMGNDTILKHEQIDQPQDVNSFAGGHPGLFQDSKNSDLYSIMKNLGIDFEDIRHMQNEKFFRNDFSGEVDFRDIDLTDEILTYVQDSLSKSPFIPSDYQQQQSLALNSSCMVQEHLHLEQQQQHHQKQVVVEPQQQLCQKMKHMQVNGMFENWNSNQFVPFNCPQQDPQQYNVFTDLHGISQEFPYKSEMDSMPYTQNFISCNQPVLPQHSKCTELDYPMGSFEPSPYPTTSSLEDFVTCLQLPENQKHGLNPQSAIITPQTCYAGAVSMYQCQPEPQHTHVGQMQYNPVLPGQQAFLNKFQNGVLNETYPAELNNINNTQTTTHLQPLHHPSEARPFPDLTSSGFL
thrombin 1536: thrombin (human) inhibition; 0.26% of 220,000 active; P00734; inhibition, % at 5 µM; alpha-thrombin, Boc-VPR-AMC fluorogenic substrate cleavage;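 active means inhibition at or above 40%; inactive means inhibition below 40%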
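signal = AMC fluorescence, 355/460 nm | material = human alpha-thrombin enzyme | control set = enzyme without compound as high, wells lacking enzyme as low | times = reaction at room temperature | read-out basis = percent inhibition scaled between no-compound controls and no-enzyme blanks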
FXIa inh 1536: blocks human coagulation factor XIa protease activity. P03951. 0.14% of 220,000 active. purified FXIa, Boc-Glu-Ala-Arg-AMC fluorogenic substrate. AID 798. inhibition, % at 5 µM;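 active means inhibition of at least 40%; inactive means inhibition below 40%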;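 further: fluorescence of freed AMC excited at 355 nm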
hK5 inh: inhibitors of human kallikrein 5 | Q9Y337 | recombinant hK5, fluorogenic AMC substrate cleavage | inhibition, % at 5 µM | 0.59% of 210,000 active | AID 873;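 active means inhibition of 40% or more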
AHR act cf: human AHR activation, confirmation | AID 2845 | human cells, AHR-responsive luciferase reporter, luminescence | 87% of 2,300 active | shares compounds with AHR activator | activation, % at 9 µM; in the data active means activation above about 49%;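 further: HepG2 hepatoma cells carrying a DRE-driven firefly luciferase reporter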
PXR counter: PXR activation, counter-screen for AHR activators; cell-based PXR reporter, luciferase luminescence; shares compounds with AHR activator; activation, % at 11.6 µM; 88% of 2,300 active; AID 434939; in the data active means activation above about 11%;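 further: human hepatoma DPX-2 cells expressing full-length human PXR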
Of the large screens only hits and unclear results are named; the others gave an inactive call (follow-up assays come after a bar, where shown).

O=C(NCc1cccnc1)c1ccc(Br)o1	none (no result: STAT3 activator, FXIIa inh 1536, thrombin 1536, FXIa inh 1536, hK5 inh)
Cc1ccc(Nc2nc(N)nc(-c3oc4ccccc4c3C)n2)cc1	STAT3 activator 154.2, AHR activator 103.5 (no result: hK5 inh) | AHR act cf inactive | PXR counter 85.5
Fc1ccc(C(CCNCc2ccccn2)c2ccc(Cl)cc2)cc1 (stereo unspecified)	none (no result: STAT3 activator, FXIIa inh 1536, thrombin 1536, FXIa inh 1536, hK5 inh)
O=C(Nc1ccccc1C(=O)NC(Cc1c[nH]c2ccccc12)C(=O)O)c1ccco1 (stereo unspecified)	none
COc1cccc(C2=CC(=O)C[C@H](c3ccc4c(c3)OCO4)C2)c1OC	AHR activator 120 (no result: STAT3 activator, FXIIa inh 1536, thrombin 1536, FXIa inh 1536, hK5 inh) | AHR act cf 109 | PXR counter 148
CCCOc1ccccc1NC(=O)c1ccc(N)cc1	AHR activator 101 | AHR act cf 117 | PXR counter 47
Cc1ccc2nc(SCC(=O)Nc3ncccn3)[nH]c2c1	none (no result: STAT3 activator)
CN(C)c1ccc(C(CC(=O)O)NC(=O)c2ccc(Cl)cc2)cc1 (stereo unspecified)	none
NNC(=O)c1cc2sccc2s1	none (no result: STAT3 activator)
C/C(=N\N=c1/sc2ccccc2n1C)c1ccccn1	AHR activator 104 | AHR act cf 143 | PXR counter 26
O=C(NCc1ccccn1)c1cccc(S(=O)(=O)NCc2ccccc2)c1	none (no result: STAT3 activator, FXIIa inh 1536, thrombin 1536, FXIa inh 1536, hK5 inh)
CC(C)=CCOc1c2ccoc2c(OCC=C(C)C)c2oc(=O)ccc12	none (no result: STAT3 activator, FXIIa inh 1536, thrombin 1536, FXIa inh 1536, hK5 inh)
CC12CCC(=O)N1C(C(=O)Nc1nc3c(F)cc(F)cc3s1)CS2 (stereo unspecified)	AHR activator 97 (no result: STAT3 activator, FXIIa inh 1536, thrombin 1536, FXIa inh 1536, hK5 inh) | AHR act cf 79 | PXR counter 151
C=CCNC(=O)c1nc2ccccc2s1	none
Cc1csc2ncc(C(=O)Nc3ccon3)c(=O)n12	AHR activator 120 | AHR act cf 115 | PXR counter 12
OCCC1CN(C/C=C/c2ccco2)CCN1Cc1ccccc1 (stereo unspecified)	none (no result: STAT3 activator, FXIIa inh 1536, thrombin 1536, FXIa inh 1536, hK5 inh)
Cc1cccc(Nc2ncnc3onc(-c4cccc(Cl)c4)c23)c1	none (no result: STAT3 activator, FXIIa inh 1536, thrombin 1536, FXIa inh 1536, hK5 inh)
CC(=O)/C=C\c1ccccc1OC(=O)c1cc2ccccc2oc1=O	none (no result: STAT3 activator, FXIIa inh 1536, thrombin 1536, FXIa inh 1536, hK5 inh)
CCCc1cc(=O)oc2cc(C)cc(OCC(=O)Nc3cccnc3)c12	AHR activator 116 (no result: STAT3 activator, FXIIa inh 1536, thrombin 1536, FXIa inh 1536, hK5 inh) | AHR act cf 82 | PXR counter 26
COc1ccc(CC(=O)Nc2cccc(S(=O)(=O)N3CCCCCC3)c2)cc1OC	none
CC1(NC(=O)CCc2nc3ccccc3c(=O)[nH]2)CCS(=O)(=O)C1 (stereo unspecified)	none (no result: STAT3 activator, FXIIa inh 1536, thrombin 1536, FXIa inh 1536, hK5 inh)
O=c1oc(CCCO)cc2ccc(C#Cc3cccnc3)cc12	AHR activator 88 (no result: STAT3 activator, FXIIa inh 1536, thrombin 1536, FXIa inh 1536, hK5 inh) | AHR act cf 76 | PXR counter 18
Cc1cccc(C(=O)Nc2ccnc(-c3ccncc3)n2)c1	AHR activator 99 | AHR act cf 48 | PXR counter inactive
CCC(=O)c1ccc(OCC(=O)NC2(C#N)CCCCC2)cc1	none
c1ccc(-c2ccc(-c3csnn3)cc2)cc1	AHR activator 86 | AHR act cf 96 | PXR counter 17
Cc1[nH][nH]c(=O)c1N=Nc1ccc(Br)c(Cl)c1	AHR activator 85 (no result: STAT3 activator, FXIIa inh 1536, thrombin 1536, FXIa inh 1536, hK5 inh) | AHR act cf 128 | PXR counter 11
Cc1cccc(C(=O)N[C@H](C(=O)Nc2ncc(C)s2)C(C)C)c1	AHR activator 103.6 | AHR act cf inactive | PXR counter 363.7
O=C(Nc1ccccc1C(=O)Nc1ccccc1)c1ccccc1F	AHR activator 83 (no result: STAT3 activator, FXIIa inh 1536, thrombin 1536, FXIa inh 1536, hK5 inh) | AHR act cf 65 | PXR counter 41
O=C(Nc1ccc2c(c1)OCO2)c1ccccc1	AHR activator 100.8 (no result: STAT3 activator, FXIIa inh 1536, thrombin 1536, FXIa inh 1536, hK5 inh) | AHR act cf 52.4 | PXR counter 24.2
O=C(c1ccco1)N1CCN(c2c([N+](=O)[O-])nn(-c3cccc(Cl)c3)[n+]2[O-])CC1	none
Cn1nc(C(=O)Nc2ccc3c(c2)OCO3)c2ccccc2c1=O	AHR activator 123.1 (no result: STAT3 activator, FXIIa inh 1536, thrombin 1536, FXIa inh 1536, hK5 inh) | AHR act cf 107.1 | PXR counter inactive
O=C(COc1ccc(Br)cc1CNCCc1ccccc1)NCc1ccccc1	AHR activator 113.7 | AHR act cf 89.8 | PXR counter 44.2
Cn1nccc1C(=O)Nc1ccc2c(c1)OCO2	AHR activator 103.9 (no result: STAT3 activator, FXIIa inh 1536, thrombin 1536, FXIa inh 1536, hK5 inh) | AHR act cf 60.1 | PXR counter 18.5
Cc1ccc(C(=O)c2c3ccc(C(F)(F)F)cc3[n+]([O-])n2CCCN)cc1	none (no result: STAT3 activator, FXIIa inh 1536, thrombin 1536, FXIa inh 1536, hK5 inh)
Cc1cccc(C(=O)N[C@H](C(=O)Nc2nnc(C3CC3)s2)C(C)C)c1	none
O=C(c1ccccn1)N1N=C2/C(=C/c3ccc(F)cc3)CCCC2C1c1ccc(F)cc1 (stereo unspecified)	AHR activator 94 | AHR act cf 95 | PXR counter 49
O=C(Nc1ccc2c(c1)OCO2)c1ccc(S(=O)(=O)NCC2CCCO2)cc1 (stereo unspecified)	AHR activator 84.4 | AHR act cf inactive | PXR counter 20.9
COCCNC(=O)c1c(N)n(-c2ccccc2)c2nc3ccccc3nc12	none
O/N=C/c1cc(Cl)ccc1OCc1ccccc1Cl	AHR activator 106 | AHR act cf 103 | PXR counter 15
CN(C)c1nc(OCCOC(=O)COc2ccc(Cl)cc2Cl)nc(N(C)C)n1	none
Nc1nc2ccc(NC(=O)c3ccco3)cc2s1	AHR activator 82 (no result: STAT3 activator, FXIIa inh 1536, thrombin 1536, FXIa inh 1536, hK5 inh) | AHR act cf 52 | PXR counter 15
N#Cc1c(SCC(N)=O)nsc1SCc1ccc(Cl)cc1	AHR activator 80.1 | AHR act cf 84.2 | PXR counter 36.4
Brc1ccc(Nc2nc3ccccc3n3nnnc23)cc1	AHR activator 94.3 | AHR act cf 107.6 | PXR counter 74.8
CC(=O)N1N=C2/C(=C/c3ccccc3)CCCC2C1c1ccccc1 (stereo unspecified)	AHR activator 100 | AHR act cf 87 | PXR counter 101
O=C(O)Cc1cccc2ccccc12	none (no result: STAT3 activator, FXIIa inh 1536, thrombin 1536, FXIa inh 1536, hK5 inh)
O=C(Nc1ccc(Br)cc1)c1ccc(N2C(=O)C3CCCCC3C2=O)cc1 (stereo unspecified)	none (no result: STAT3 activator, FXIIa inh 1536, thrombin 1536, FXIa inh 1536, hK5 inh)
COC(=O)c1cccc(NC(=O)C(C)(C)C)c1	none (no result: STAT3 activator)
Cc1cccc(-c2nc(C#N)c(NC3CCCCC3)o2)c1	AHR activator 145 | AHR act cf inactive | PXR counter 86
CN(C)CCN1C(=O)C(=O)/C(=C(/O)c2ccc(S(=O)(=O)N3CCOCC3)cc2)C1c1ccc(F)cc1 (stereo unspecified)	none (no result: STAT3 activator, FXIIa inh 1536, thrombin 1536, FXIa inh 1536, hK5 inh)
COc1cc(-c2nc(-c3ccccc3)c(-c3ccc(F)cc3)[nH]2)cc2c1OCO2	AHR activator 116 | AHR act cf 84 | PXR counter 66
CCCc1cc(=O)oc2cc(C)cc(OCC(=O)NCC(O)c3ccccc3)c12 (stereo unspecified)	none (no result: STAT3 activator, FXIIa inh 1536, thrombin 1536, FXIa inh 1536, hK5 inh)
CC(=O)N1N=C2c3ccccc3CCC2C1c1ccc(F)cc1 (stereo unspecified)	AHR activator 99 (no result: STAT3 activator) | AHR act cf 108 | PXR counter 29
COC(=O)c1cc(C)[nH]c2c(C)cc3nc4ccccc4c3c12	AHR activator 95 (no result: STAT3 activator) | AHR act cf 100 | PXR counter 156

Source: PubChem
